Results reported in PMC6301076 (Bioorganic & medicinal chemistry letters, 2018).
Values joined by “and” are separate entries in the source; they are usually repeats but may differ in a detail not shown here. Identical values can stand only once. Like-named read-outs stand apart in the source and are kept apart here. Marks after values point to notes of the source that are not given here.

How the values were obtained:
[1] = Aqueous solubility by nephelometry; format: physicochemical; conditions: concentration range; for Sol6.5: pH 6.5 phosphate buffer; for Sol2.0: 0.01 M HCl (approx. pH 2.0)
[2] = In vitro intrinsic clearance in human liver microsomes; format: in vitro ADME; conditions: absence of co-factor
Procedure, shortened: (§1)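 Test compound incubated with human or mouse liver microsomes. Control incubations without NADPH detect cofactor-independent degradation, such as by non-specific microsomal esterases. Read-out is intrinsic clearance, also expressed as in vitro half-life.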

[3] = In vitro intrinsic clearance in mouse liver microsomes; format: in vitro ADME; conditions: absence of co-factor
Procedure, shortened: as §1

[4] = tested on: S. mansoni; assay: In vivo antischistosomal activity in S. mansoni-infected mice; conditions: 1 × 100 mg/kg po
[5] = Plasma exposure after oral administration to mice; format: in vivo; conditions: 100 mg/kg, plasma concentration versus time profile
[6] = tested on: S. mansoni; conditions: cited from earlier work; for single oral dose ED50: S. mansoni mouse model
[7] = tested on: schistosomula (NTS); conditions: 10 μM concentration; cited from earlier work
[8] = tested on: cultured adult S. mansoni; conditions: cited from earlier work
[9] = after 100 mg/kg oral dose of Ro 13-3978 to mice; cited from earlier work

Work on CC(C)(NC(=O)Nc1ccccc1)C(=O)O [compound 3] yielded a Sol6.5 [1] of 50 to 100 µg/mL.

For CC(C)(C(=O)O)N1CCCN(c2ccc(F)c(C(F)(F)F)c2)C1=O [compound 4], the Sol2.0 [1] was >100/>100 μg/mL and the Sol6.5 [1] was >100/>100 μg/mL.

Work on CC(C)(NC(=O)Cc1ccc(F)c(C(F)(F)F)c1)C(=O)O [compound 6] yielded a Sol2.0 [1] of 50 to 100 µg/mL and a Sol6.5 [1] of 25 to 50 µg/mL.

With CCOC(=O)C(C)(C)NC(=O)Nc1ccc(F)c(C(F)(F)F)c1 [compound 13] the Sol2.0 [1] was 3.1-6.3/3.1-6.3 μg/mL, the Sol6.5 [1] was 3.1-6.3/3.1-6.3 μg/mL and the “stability in control microsomal incubations” value [2] was “underwent non-NADPH mediated degradation”. For the same compound, the “stability in control microsomal incubations” value [3] was “underwent non-NADPH mediated degradation” and the “S. mansoni WBR” value [4] was 70^f %.

For CC(C)(CC(=O)Nc1ccc(F)c(C(F)(F)F)c1)C(=O)O [compound 5], the Sol2.0 [1] was 25-50/25-50 μg/mL and the Sol6.5 [1] was 25-50/25-50 μg/mL.

With O=C(Nc1ccc(F)c(C(F)(F)F)c1)NC1(C(=O)O)CC1 [compound 8] the Sol2.0 [1] was >100/>100 μg/mL and the Sol6.5 [1] was >100/>100 μg/mL.

CC(C)(C(=O)O)n1c(=O)[nH]c2cc(C(F)(F)F)c(F)cc21 [compound 10] showed a Sol2.0 [1] of 50 to 100 µg/mL.

Work on CC(C)(C(=O)O)N1Cc2cc(F)c(C(F)(F)F)cc2NC1=O [compound 11] yielded a Sol2.0 [1] of 50 to 100 µg/mL.

In the case of CC(C)(NC(=O)Nc1ccc(F)c(C(F)(F)F)c1)C(N)=O [compound 12], the Sol2.0 [1] is reported as 50-100/50-100 μg/mL and the Sol6.5 [1] is reported as 50-100/50-100 μg/mL.

Compound O=C(Nc1ccc(F)c(C(F)(F)F)c1)NC1(C(=O)O)CCC1 [compound 9] has a Sol2.0 [1] of 50 to 100 µg/mL.

In the case of CC(C)(NC(=O)Nc1ccc(F)c(C(F)(F)F)c1)C(=O)O [compound 2], the Sol2.0 [1] is given as 25 to 50 µg/mL, the oral absorption [5] is given as “rapid and extensive absorption” and the “S. mansoni WBR” value ([6]; 1 × 100 mg/kg po, S. mansoni-infected mice, ref 4 (Wang et al.), 100 mg/kg) is given as 67% and 67^d %. For the same compound, the “activity against schistosomula (NTS)” value [7] was “no activity”, the “activity against cultured adult S. mansoni” value ([8]; 10 μM concentration) was “no activity” and the “exposure relative to that of Ro 13-3978, based on AUC0-24h” value [9] was under 1%.

For O=C(O)CNC(=O)Nc1ccc(F)c(C(F)(F)F)c1 [compound 7], the Sol2.0 [1] was >100/>100 μg/mL and the Sol6.5 [1] was >100/>100 μg/mL.

In the case of O=C(C1CCCCC1)N1CC(=O)N2CCc3ccccc3C2C1 (stereo not drawn) [praziquantel, reference compound], the “single oral dose ED50” value [6] is given as 172 mg/kg.

For CC1(C)NC(=O)N(c2ccc(F)c(C(F)(F)F)c2)C1=O [Ro 13-3978, reference compound], the “single oral dose ED50” value [6] is listed as 15 mg/kg and the “effect on cultured adult S. mansoni” value [8] is listed as “little effect”.
